Screening results deposited in PubChem BioAssay by several laboratories.
Rows were chosen to be rich in hits. Some 12% of all compounds tested hit in one or more screens of this group.
Diaph inh CS: inhibits diaphorase or chemically oxidizes, flagging diaphorase assay artifacts; diaphorase resazurin-to-resorufin fluorescence, NADH, 16 min; bacterial (C. kluyveri) enzyme, not human; inhibition, % at 20 µM; 0.69% of 190,000 active; AID 1217;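 active = primary screen inhibition at 20 µM above a set limit, cut at about 50% in these data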
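Test system: diaphorase enzyme from Clostridium kluyveri; amount: diaphorase at 0.14 U/mL in enzyme working solution; detection: fluorescence of resorufin formed from resazurin, Ex 544/Em 590 nm; times: reaction incubation of 16 min at room temperature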
Diaph act CS: counter-screen for diaphorase-based assays: diaphorase activators and chemical reducers. Diaphorase/resazurin coupled assay, resorufin fluorescence, 16 min; active compounds read high; 1 = vehicle wells, 0 = NADH-free wells. activation factor at 20 µM. 0.005% of 190,000 active. AID 1229;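 active = diaphorase activity raised at least twofold by the compound at 20 µM; inactive = activation factor below 2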
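Test system: Clostridium kluyveri diaphorase, purified enzyme; input: enzyme 0.07 U/mL final; buffer or medium: 50 mM HEPES pH 7.4 with 4.542 mM MgCl2, 0.005% Tween 20; also added: 0.114 mM NADH and 0.1 mM resazurin, final amounts; schedule: 16 min enzyme reaction, ambient temperature; technique: fluorescence of resorufin, 544 nm excitation, 590 nm emission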
WT yeast gro inh: growth inhibition of WT yeast, mitochondrial fusion screen. mitochondrial fusion phenotypic screen, WT strain. inhibition, % at 10 µM. 2.1% of 190,000 active. AID 1362; in the data active = inhibition above about 58%; tested in S. cerevisiae
ROMK primary: modulators of human ROMK potassium channel. Tet-inducible ROMK, thallium flux fluorescence; actives lie on both sides. B-score at 10 µM. P48048. 2% of 130,000 active;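 active = signal ratio slope over the read window, or its plate-corrected B-score, at least 3 SD from the plate mean, either direction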;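 also: B-score of the F/F0 ratio slope over 7 to 12 s after thallium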
L major viab: reduces viability of Leishmania major promastigotes. AID 1063. inhibition, % at 10 µM. 9% of 200,000 active. resazurin fluorescence viability; in the data active = inhibition above about 50%;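 also: promastigotes grown with compound for 44 hours at 28 °C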
Cl transport mod: KCC2 (human) Cl- transport modulation; Q9H2X9; AID 1456; 2.2% of 190,000 active; KCC2 cells, thallium flux FluoZin-2 fluorescence; B-score of Tl+ flux slope (higher = more flux/activation; lower = inhibition) at 10 µM;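 active = thallium flux slope and its plate-corrected score both differing from the plate sample mean at a set confidence after two filtering rounds, in either direction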;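 also: slope of fluorescence scaled to starting intensity during 10 to 20 s after thallium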
Target sequence (Q9H2X9 whole entry, looked up): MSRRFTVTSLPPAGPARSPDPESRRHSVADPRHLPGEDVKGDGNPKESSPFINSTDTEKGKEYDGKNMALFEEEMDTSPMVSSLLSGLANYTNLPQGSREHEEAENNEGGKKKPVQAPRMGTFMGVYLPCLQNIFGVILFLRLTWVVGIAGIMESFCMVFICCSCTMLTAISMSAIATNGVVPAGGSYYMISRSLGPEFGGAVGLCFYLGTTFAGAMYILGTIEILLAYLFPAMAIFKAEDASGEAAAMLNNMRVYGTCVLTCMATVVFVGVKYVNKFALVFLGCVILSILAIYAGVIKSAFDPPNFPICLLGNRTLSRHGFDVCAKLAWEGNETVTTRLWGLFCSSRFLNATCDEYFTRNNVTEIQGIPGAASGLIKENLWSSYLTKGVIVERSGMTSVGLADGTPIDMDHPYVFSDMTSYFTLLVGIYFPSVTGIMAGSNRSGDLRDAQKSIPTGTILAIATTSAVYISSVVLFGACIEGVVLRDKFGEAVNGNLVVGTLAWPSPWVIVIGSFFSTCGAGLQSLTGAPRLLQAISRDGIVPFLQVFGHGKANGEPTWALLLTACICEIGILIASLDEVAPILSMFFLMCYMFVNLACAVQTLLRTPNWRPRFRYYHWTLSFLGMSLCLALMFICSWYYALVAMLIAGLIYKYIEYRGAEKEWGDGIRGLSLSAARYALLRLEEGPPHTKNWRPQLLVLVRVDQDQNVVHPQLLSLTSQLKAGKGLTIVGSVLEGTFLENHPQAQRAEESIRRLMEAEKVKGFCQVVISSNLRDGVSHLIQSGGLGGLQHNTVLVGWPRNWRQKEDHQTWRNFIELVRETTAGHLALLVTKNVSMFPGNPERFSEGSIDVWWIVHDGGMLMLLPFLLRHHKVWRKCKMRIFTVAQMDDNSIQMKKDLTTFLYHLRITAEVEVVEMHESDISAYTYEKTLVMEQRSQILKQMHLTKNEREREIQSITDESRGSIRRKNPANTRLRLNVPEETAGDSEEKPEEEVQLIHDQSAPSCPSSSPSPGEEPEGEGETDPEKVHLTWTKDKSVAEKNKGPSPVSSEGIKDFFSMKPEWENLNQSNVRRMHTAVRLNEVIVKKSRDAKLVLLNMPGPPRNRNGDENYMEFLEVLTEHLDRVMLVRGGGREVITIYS
L major 1uM: L. major promastigote growth inhibition, 1 uM repeat. shares compounds with L major viab. AID 1258. 13% of 1,100 active. inhibition, % at 1 µM. resazurin fluorescence, 48 h;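 active = inhibition above about 50% in both repeat tests, limit read from the data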
Each line names hits and unclear results; the compound was inactive in the other large screens (follow-up assays come after a bar, where shown).

CCCCCCCCCCCCCCCC[n+]1ccc(/C=N/O)cc1	Diaph act CS 2, WT yeast gro inh 97.8, L major viab 100.4 (no result: ROMK primary) | L major 1uM 101.0
CC(C)N(CC#CCC(O)(c1ccccc1)c1ccccc1)CCO	none
Cc1c(C(=O)O)oc2c1/C(=N\O)CCC2	L major viab 53.6 (no result: ROMK primary) | L major 1uM inactive
CSc1nnc(Cc2sc(-c3ccccc3)nc2-c2ccccc2)o1	L major viab 93 | L major 1uM inactive
O=C(NCc1ccncc1)C(=O)Nc1nc(C23CC4CC(CC(C4)C2)C3)cs1	L major viab 51 (no result: ROMK primary) | L major 1uM inactive
CC(NC(=O)CSc1nc2sc3c(c2c(=O)n1-c1ccccc1)CCCC3)c1ccccc1 (centres undefined)	L major viab 69.4 (no result: ROMK primary) | L major 1uM inactive
COCCCC/C(=N\OCCN)c1ccc(C(F)(F)F)cc1	L major viab 80 (no result: ROMK primary) | L major 1uM inactive
CCOC(=O)c1c(C)oc2ccc(O)c(CN3CCCCC3)c12	L major viab 87.7 (no result: ROMK primary) | L major 1uM inactive
CC(=O)NC1=NN(C(C)=O)C(C)(c2ccc3ccccc3c2)S1 (centres undefined)	L major viab 60.1 | L major 1uM inactive
OC1(Cc2ccccc2)CCNCC1	none (no result: Diaph inh CS, Diaph act CS, WT yeast gro inh, ROMK primary, L major viab)
O=C1c2cc([N+](=O)[O-])cc3cc([N+](=O)[O-])cc(c23)C(=O)N1c1ccccn1	L major viab 90 | L major 1uM inactive
NC(=S)Nc1cccc2cc3ccccc3cc12	L major viab 98 (no result: Cl transport mod) | L major 1uM inactive
COCCCNCCCCOc1ccc(Br)cc1Cl	L major viab 98.0 | L major 1uM 75.8
Cc1cc(C)nc(/N=c2/ssnc2Cl)c1	WT yeast gro inh 63, L major viab 99 | L major 1uM 94
CCn1c(C)c(P(c2ccccc2)c2ccccc2)[n+]2ccccc12	L major viab 94.5 | L major 1uM inactive
CCSc1c(-c2ccccc2)nc2c(C)cccc2c1C(=O)O	none
Cc1ccc(-n2c(C)cc(C(=O)CN3CCOCC3)c2C)cc1	none
CCCCCCCCCCCCCCCC[n+]1ccc(C(N)=O)cc1	WT yeast gro inh 99.2, L major viab 100.2 | L major 1uM inactive
CCn1cc(C(=O)N2CCc3ccccc32)c(=O)c2cc(S(=O)(=O)N3CCOCC3)ccc21	none (no result: ROMK primary)
CCOc1ccc(C(=O)Nc2c3c(nn2-c2cccc(Cl)c2)CS(=O)C3)cc1 (centres undefined)	L major viab 100 (no result: ROMK primary) | L major 1uM inactive
O=C(NNC(=S)Nc1ccccc1Cl)c1ccncc1	none (no result: Diaph inh CS, Diaph act CS, WT yeast gro inh, L major viab)
CCOC(=O)c1cccc(Nc2nc(-c3cccnc3)nc3ccccc23)c1	L major viab 92 | L major 1uM inactive
COc1ccc(/C=C/c2cc[n+](C(=O)Cc3ccccc3)cc2)cc1	L major viab 100 | L major 1uM 98
Oc1ccccc1-c1nc(/C=C/c2ccccc2)nn1-c1ccccc1	WT yeast gro inh 63.5, L major viab 98.2 (no result: ROMK primary) | L major 1uM inactive
O=C(CCC1CCCN(C(=O)c2ccncc2)C1)NCc1ccc(F)c(F)c1 (centres undefined)	none
CC(=O)Nc1ccc(N(C(=O)CNC(=O)c2cccs2)C(C(=O)NC(C)(C)C)c2ccccc2)cc1 (centres undefined)	none (no result: Diaph inh CS, Diaph act CS)
CC(Sc1nc(N)cc(=O)[nH]1)C(=O)Nc1sc2c(c1C#N)CCCC2 (centres undefined)	none
COc1ccc(/C(C)=N/OCC(=O)N2CC3(C)CC2CC(C)(C)C3)cc1 (centres undefined)	L major viab 63 | L major 1uM inactive
CC1=CC(C)C2(CO)COC(c3cccnc3)C1C2C (centres undefined)	L major viab 80.5 | L major 1uM inactive
COc1cccc(OCC(O)CN2CCN(c3ncccn3)CC2)c1 (centres undefined)	none (no result: ROMK primary)
Cc1cc2nc(-c3ccccn3)c(-c3ccccn3)nc2cc1C	none (no result: Diaph inh CS, Diaph act CS, WT yeast gro inh, ROMK primary, L major viab)
CC(=O)c1c(C)nc2cc(Cl)ccc2c1N	L major viab 50 (no result: Cl transport mod) | L major 1uM inactive
ClCc1nnc(-c2cc3c(s2)CCCC3)o1	L major viab 98.2 | L major 1uM inactive
CCOc1ccc(C(CCc2ccccc2)NC(=O)c2ccccc2F)cc1OCC (centres undefined)	none
Cc1cccc(C)c1-n1nnnc1C1(Nc2ccccc2)CCCCC1	WT yeast gro inh 73.2, L major viab 99.7 (no result: ROMK primary) | L major 1uM inactive
CCc1ccccc1Nc1nc2ccccc2n1C	L major viab 57.0 | L major 1uM inactive
COc1ccc(CNC(=O)CN2C(=O)C3C4C=CC(C4)C3C2=O)cc1 (centres undefined)	none (no result: ROMK primary)
CCCCCCCCCCCCCCCC[n+]1cccc(C(=O)N(CC)CC)c1	Diaph act CS 2, L major viab 100.4 (no result: ROMK primary) | L major 1uM 79.4
CCCOc1ccc(C(=O)ON=C2CCN(C)CC2)cc1	none (no result: ROMK primary)
CCn1c(N2CCN(S(=O)(=O)c3ccc(Cl)cc3)CC2)nc2ccccc21	L major viab 81.1 | L major 1uM inactive
Brc1cccc(-c2n[nH]c(-c3ccccc3)n2)c1	L major viab 57.4 (no result: ROMK primary) | L major 1uM inactive
Cc1cc(C)cc(NC(=O)N2CCCC2C(=O)Nc2ccc(-n3cnnn3)cc2)c1 (centres undefined)	none
Cc1ccccc1NC(=O)CSc1n[nH]c(-c2ccco2)n1	none
COc1cc(NC(=S)NC2CC(C)(C)NC(C)(C)C2)c(OC)cc1Cl	none
CCn1c(CC(=O)Nc2ccccc2)nnc1SCc1nc2ccccc2c(=O)[nH]1	none (no result: Diaph inh CS, Diaph act CS, WT yeast gro inh, ROMK primary, L major viab)
CSCC[C@H](NC(=O)COc1ccc(Cl)cc1)c1nc2ccccc2[nH]1	none (no result: ROMK primary)
O=c1cc(N2CCCCC2)nc2n1CCCS2	L major viab 71 (no result: Cl transport mod) | L major 1uM inactive
CCCCNCCCOc1cccc(Cl)c1	L major viab 93.7 (no result: ROMK primary) | L major 1uM inactive
COc1cccc(C(=O)Nc2cnn(C(C)C)c2)c1	none
COc1cc(/C=N/NC(=O)CC2(C)OCCCO2)ccc1OCc1ccccc1	none
CNC(=O)CSc1nnc(C(C)C)n1C	none
COc1ccc(-c2cc3cc(OC)c(OC)cc3c(C)n2)cc1	none (no result: Diaph inh CS, Diaph act CS, WT yeast gro inh, ROMK primary, L major viab)
O=S(=O)(CCN(CCS(=O)(=O)C(F)(F)F)CC1CCCO1)C(F)(F)F (centres undefined)	L major viab 100.2 (no result: ROMK primary) | L major 1uM inactive
CC(=O)NCCc1nc2ccccc2n1CCc1ccccc1	none (no result: ROMK primary, Cl transport mod)
Cc1ccc(C)c(S(=O)(=O)NCCOC(=O)Nc2sc(=S)n(C)c2C)c1	L major viab 88 (no result: Cl transport mod) | L major 1uM inactive
O=[N+]([O-])c1cc(/C=N/OCc2c(Cl)cccc2Cl)ccc1N1CCOCC1	none (no result: ROMK primary)
Cc1cc(-n2c(C)cc(C(=S)N3CCOCC3)c2C)ccc1Br	L major viab 57 (no result: ROMK primary) | L major 1uM inactive
Cc1ccc(-n2nnc(-c3cnc4ccccc4c3)n2)cc1	none (no result: ROMK primary)
